Measurements: ChEMBL document CHEMBL1128421, “(Piperidinylalkoxy)chromones: novel antihistamines with additional antagonistic activity against leukotriene D4” (J Med Chem, 1995)
Activity calls are given as the source filed them. The rule behind the calls is not given here.

What was measured:
[1] = species on record: Cavia porcellus; assay: Compound was evaluated for inhibition of contraction in guinea pig ileum induced by leukotriene D4 (LTD4).; format: functional, organism-based
Method in brief: (§1)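 Isolated guinea pig ileum strip in Krebs buffer at 37 °C, continuously bubbled with 95% O2–5% CO2. After washing, the strip was pre-incubated with compound for 30 min before LTD4 challenge. Contraction was induced by LTD4 at 10 nM. The value reported is the antagonist concentration giving 50% of maximal inhibition. Means ± SD of ≥3 independent experiments.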

[2] = species on record: Cavia porcellus; assay: Compound was evaluated for antihistaminic activity against isolated guinea pig ileum.; format: functional
Method in brief: (§2)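 Isolated guinea pig ileum segment (about 2 cm) in an organ bath of Krebs buffer at 37 °C, bubbled with 95% O2–5% CO2. Three cumulative histamine dose-response curves were run first, starting at 10 nM. After washing, the strip was exposed to compound for 30 min and the curve repeated. KB was derived by Cheng–Prusoff. Means ± SD of ≥3 independent experiments.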

[3] = target: T1, Cysteinyl leukotriene receptor 1 (Cavia porcellus, UniProt Q2NNR5); assay: Dissociation constant was determined against Cysteinyl leukotriene D4 receptor of guinea pig lung membranes using radioligand binding assays.; format: tissue-based
T1 sequence (Q2NNR5 whole entry): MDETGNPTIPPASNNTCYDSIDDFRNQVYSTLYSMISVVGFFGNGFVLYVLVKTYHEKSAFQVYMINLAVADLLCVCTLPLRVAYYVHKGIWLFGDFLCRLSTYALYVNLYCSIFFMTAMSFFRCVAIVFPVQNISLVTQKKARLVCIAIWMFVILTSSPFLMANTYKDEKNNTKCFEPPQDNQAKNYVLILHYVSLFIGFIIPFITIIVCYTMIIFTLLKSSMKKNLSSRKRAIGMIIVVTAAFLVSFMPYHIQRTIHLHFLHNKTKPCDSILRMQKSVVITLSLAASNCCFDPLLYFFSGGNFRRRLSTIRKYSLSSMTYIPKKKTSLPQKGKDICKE

[4] = target: T2, Histamine H1 receptor (Cavia porcellus, UniProt P31389); assay: dissociation constant was determined against H1 receptor of guinea pig lung membranes using radioligand binding assays.; format: tissue-based
T2 sequence (P31389 whole entry): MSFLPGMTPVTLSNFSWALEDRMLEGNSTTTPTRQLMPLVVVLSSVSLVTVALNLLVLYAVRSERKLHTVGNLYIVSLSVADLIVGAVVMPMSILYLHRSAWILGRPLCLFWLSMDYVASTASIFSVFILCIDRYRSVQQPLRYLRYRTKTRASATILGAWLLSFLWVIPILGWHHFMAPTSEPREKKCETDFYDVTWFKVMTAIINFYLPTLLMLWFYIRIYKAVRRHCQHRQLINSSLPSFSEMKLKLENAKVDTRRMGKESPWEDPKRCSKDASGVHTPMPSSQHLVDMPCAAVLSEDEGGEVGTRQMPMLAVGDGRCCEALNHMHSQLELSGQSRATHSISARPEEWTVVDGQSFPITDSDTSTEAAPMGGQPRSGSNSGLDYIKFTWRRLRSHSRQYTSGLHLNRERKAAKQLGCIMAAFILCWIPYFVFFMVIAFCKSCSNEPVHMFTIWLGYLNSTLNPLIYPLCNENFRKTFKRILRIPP
Method in brief: (§3)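 Guinea pig lung membranes were incubated with 0.5 nM [3H]mepyramine and compound at 37 °C in 50 mM Na-K phosphate, pH 7.5. Nonspecific binding was defined with (-)-dimethindene. The reaction was stopped with ice-cold buffer, then filtered on GF/C and counted by scintillation. Radioligand KD was 3.30 nM. KB by Cheng–Prusoff; means of two independent assays in triplicate.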

[5] = species on record: Cavia porcellus; assay: Compound was evaluated for antihistaminic activity against isolated guinea pig ileum; Not active; format: functional; method in brief: as §2
[6] = species on record: Cavia porcellus; assay: Compound was evaluated for inhibition of contraction in guinea pig ileum induced by leukotriene D4 (LTD4); Not active; format: functional, organism-based; method in brief: as §1
[7] = target: T2, Histamine H1 receptor; assay: Dissociation constant was determined against H1 receptor of guinea pig lung membranes using radioligand binding assays.; format: tissue-based
Method in brief: as §3, with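 “scintillation.” for “scintillation. Radioligand KD was 3.30 nM.”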

[8] = species on record: Cavia porcellus; assay: Compound was evaluated for inhibition of [3H]LTD4 binding in guinea pig lung membrane fragments.

Row | SMILES | IC50 [1] | Kb ([2]; Cavia porcellus, Ileum) | also measured
1 | O=C(O)c1cc(=O)c2ccc(OCCCN3CCC(OC(c4ccccc4)c4ccccc4)CC3)cc2o1 | 1450 nM | 9.12 nM | 
2 | O=C(O)c1cc(=O)c2ccc(OCCCCCN3CCC(OC(c4ccccc4)c4ccccc4)CC3)cc2o1 | 18300 nM | 17 nM | 
3 | O=C(O)c1cc(=O)c2ccc(OCCCN3CCC(C(O)(c4ccccc4)c4ccccc4)CC3)cc2o1 | 22800 nM | 5.25 nM | 
4 | O=c1cc(C2N=NN=N2)oc2cc(OCCCN3CCC(=C(c4ccccc4)c4ccccc4)CC3)ccc12 | 190 nM | 3.63 nM | Kd [3]: 2340 nM; Kd [4]: 5.89 nM
5 | CCCc1c(OCC(O)COc2ccc3c(=O)cc(C(=O)O)oc3c2CCC)ccc(C(C)=O)c1O (stereo unspecified) [FPL-55712] | 120 nM |  | Kb [5]: inactive
6 | CC(C)(C)c1ccc(C(O)CCCN2CCC(C(O)(c3ccccc3)c3ccccc3)CC2)cc1 (stereo unspecified) [TERFENADINE] |  |  | IC50 [6]: Not Active
7 | O=c1cc(C2N=NN=N2)oc2cc(OCCCN3CCC(C(O)(c4ccccc4)c4ccccc4)CC3)ccc12 | 56700 nM | 1.7 nM | 
8 | O=C(O)c1cc(=O)c2cc(OCCCN3CCC(=C(c4ccccc4)c4ccccc4)CC3)ccc2o1 | 650 nM | 5.75 nM | Kd [3]: 4270 nM; Kd [7]: 5.98 nM
9 | Cc1ccc(C(OC2CCN(CCCOc3ccc4c(=O)cc(C(=O)O)oc4c3)CC2)c2ccccc2)cc1 (stereo in doubt; 1j) |  |  | Kb [2]: 2.24 nM; IC50 [8]: 212000 nM
10 | Cc1ccc(C(OC2CCN(CCCOc3ccc4c(=O)cc(C(=O)O)oc4c3)CC2)c2ccccc2)cc1 (stereo in doubt; 1i) |  |  | Kb [2]: 12.3 nM; IC50 [8]: 16600 nM
11 | O=C(O)c1cc(=O)c2cc(OCCCN3CCC(C(O)(c4ccccc4)c4ccccc4)CC3)ccc2o1 | > 100000 nM | 3.8 nM | 
12 | O=C(O)c1cc(=O)c2ccc(OCCCN3CCC(=C(c4ccccc4)c4ccccc4)CC3)cc2o1 | 20400 nM | 16.2 nM | 
13 | O=C(O)c1cc(=O)c2ccc(OCCCCCCN3CCC(OC(c4ccccc4)c4ccccc4)CC3)cc2o1 | 48200 nM | 5.13 nM | 
14 | O=C(O)c1cc(=O)c2ccc(OCCCCN3CCC(OC(c4ccccc4)c4ccccc4)CC3)cc2o1 | 9890 nM | 7.08 nM | 
